Laboratory results from ChEMBL document CHEMBL1152555, “Design, synthesis and cruzain docking of 3-(4-substituted-aryl)-1,2,4-oxadiazole-N-acylhydrazones as anti-Trypanosoma cruzi agents” (Bioorg Med Chem, 2009).
pIC50: −log10 of the molar value.

Key:
Trypanosoma cruzi [1] = assay: Antitrypanosomal activity against Trypanosoma cruzi trypomastigote Y strain after 24 hrs by trypan blue exclusion assay; conditions: for pIC50: read-out: IC50; for IC50: read-out: pIC50 (converted)
[2] = Cytotoxicity against BALB/c mouse splenocyte assessed as [3H]thymidine incorporation by beta-counting; format: cell-based; conditions: splenocytes, read-out: MNCC
In short: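 Splenocytes from BALB/c mice were plated at 5 × 10⁶ cells per well in DMEM with FCS and gentamycin. Each compound was tested at […], in triplicate, from DMSO stock. Cells were given ³H-thymidine at 1 µCi per well for 24 h at 37 °C and 5% CO₂. Incorporation was compared with untreated wells. The reported value is the highest concentration reducing incorporation by less than 10%.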

Trypanosoma cruzi [3] = assay: Antitrypanosomal activity against Trypanosoma cruzi Y strain
Mus musculus = assay: Toxicity in mouse assessed as general toxicity at 100 mg/kg, ip after 72 hrs; format: organism-based; set-up: dose 100 mg/kg, route intraperitoneal; conditions: in vivo
In short: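 Mice received a single intraperitoneal dose of 100 mg/kg. They were watched for 72 h for general toxicity signs, including behavior and feeding, and for survival. Controls received only 100 µL of 30% DMSO:70% H₂O (v/v).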

| Structure (SMILES) | pIC50 (Trypanosoma cruzi [1]) | IC50 (Trypanosoma cruzi [1]) | pIC50 (Trypanosoma cruzi [3]) | MNTC [2] | Activity (Mus musculus) |
| --- | --- | --- | --- | --- | --- |
| CC(=O)Nc1ccc(/C=N/NC(=O)c2nc(-c3ccc(Cl)cc3)no2)cc1 | – | – | < 3.82 | 100 µg/mL | – |
| CC(=O)Nc1ccc(/C=N/NC(=O)c2nc(-c3ccc(O)cc3)no2)cc1 | – | – | < 3.82 | 33 µg/mL | – |
| CC(=O)Nc1ccc(/C=N/NC(=O)c2nc(-c3ccc([N+](=O)[O-])cc3)no2)cc1 | – | – | < 3.82 | 33 µg/mL | – |
| CN(C)c1ccc(C(=C2C=CC(=[N+](C)C)C=C2)c2ccc(N(C)C)cc2)cc1 [GENTIAN VIOLET] | 5.68 | – | – | < 1 µg/mL | – |
| O=C(Cn1ccnc1[N+](=O)[O-])NCc1ccccc1 [BENZNIDAZOLE] | – | 5.01 µM | – | 100 µg/mL | – |
| O=C(N/N=C/c1ccc(O)cc1)c1nc(-c2ccc(O)cc2)no1 | 4.00 | 100 µM | 3.90 | 100 µg/mL | – |
| CC(=O)Nc1ccc(/C=N/NC(=O)c2nc(-c3ccc(Br)cc3)no2)cc1 | – | – | < 3.82 | 33 µg/mL | – |
| CC(=O)Nc1ccc(/C=N/NC(=O)c2nc(-c3ccc(F)cc3)no2)cc1 | – | – | < 3.82 | 33 µg/mL | – |
| COc1ccc(-c2noc(C(=O)N/N=C/c3ccc(NC(C)=O)cc3)n2)cc1 | – | – | < 3.82 | 100 µg/mL | – |

Further compounds by rising pIC50 (Trypanosoma cruzi [3]), results first:

| pIC50 (Trypanosoma cruzi [1]) | IC50 (Trypanosoma cruzi [1]) | pIC50 (Trypanosoma cruzi [3]) | Structure (SMILES) | MNTC [2] | Activity (Mus musculus) |
| --- | --- | --- | --- | --- | --- |
| 4.45 | 35.5 µM | 4.11 | O=C(N/N=C/c1ccc(O)cc1)c1nc(-c2ccccc2)no1 | 3.3 µg/mL | – |
| 4.75 | 17.8 µM | 4.32 | Cc1ccc(-c2noc(C(=O)N/N=C/c3ccc(O)cc3)n2)cc1 | < 1.1 µg/mL | – |
| 4.67 | 21.4 µM | 4.60 | O=C(N/N=C/c1ccc(O)cc1)c1nc(-c2ccc([N+](=O)[O-])cc2)no1 | < 1.1 µg/mL | – |
| 4.67 | 21.4 µM | 4.67 | O=C(N/N=C/c1ccc(O)cc1)c1nc(-c2ccc(Cl)cc2)no1 | < 1.1 µg/mL | – |
| 4.78 | 16.6 µM | 4.68 | O=C(N/N=C/c1ccc(O)cc1)c1nc(-c2ccc(F)cc2)no1 | < 1.1 µg/mL | – |
| 4.69 | 20.4 µM | 4.71 | O=C(N/N=C/c1ccc(O)cc1)c1nc(-c2ccc(Br)cc2)no1 | 97 µM | Non-toxic |
| 5.44 | 3.63 µM | 4.85 | CC(=O)Nc1ccc(/C=N/NC(=O)c2nc(-c3ccccc3)no2)cc1 | 95 µM | Non-toxic |
| 4.49 | 32.4 µM | 4.86 | COc1ccc(-c2noc(C(=O)N/N=C/c3ccc(O)cc3)n2)cc1 | 85 µM | – |
| 5.41 | 3.89 µM | 5.01 | CC(=O)Nc1ccc(/C=N/NC(=O)c2nc(-c3ccc(C)cc3)no2)cc1 | 30 µM | – |
